ChEMBL document CHEMBL1123109, “Alkyl esters of 3-adenin-9-yl-2-hydroxypropanoic acid: a new class of broad-spectrum antiviral agents” (1985)
Converted amounts (≈) assume the structure as drawn.

What was measured:
Type in all cases: functional
[1] = tested on: Vesicular stomatitis virus; assay: Inhibition of Vesicular stomatitis virus induced cytopathicity in PRK cells.
[2] = tested on: Vesicular stomatitis virus; assay: Inhibition of Vesicular stomatitis virus induced cytopathicity in HEp-2 cells.
Method in brief: (§1)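 Vesicular stomatitis virus was inoculated at 100 CCID50 (100× the dose infecting 50% of cells) in each cell type: human embryonic skin-muscle fibroblasts, LR-strain trisomy-21 fibroblasts, HEp-2, CV-1, BS-C-1, Balb/3T3, RK13, human kidney, HeLa and Vero. CPE was read at 1–2 days in every cell type, once complete in untreated infected controls. The MIC is the concentration giving a 50% reduction in cytopathogenicity.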

HK = assay: Minimum inhibitory concentration which is required to reduce virus-induced cytopathogenicity by 50% against Vesicular stomatitis virus in human kidney,; method in brief: as §1
Vaccinia virus = assay: Inhibition of Vaccinia virus induced cytopathicity in PRK cells.; details: Orthopoxvirus vaccinia
[3] = tested on: Vesicular stomatitis virus; assay: Inhibition of Vesicular stomatitis virus induced cytopathicity in T-21 cells.; method in brief: as §1
Measles morbillivirus = assay: Inhibition of Measles virus induced cytopathicity in vero cells.
Coxsackievirus B4 = assay: Inhibition of Coxsackie B4 virus induced cytopathicity in HeLa cells.; details: Enterovirus B
PRK = assay: Cytotoxic concentration against PRK cells.; details: Oryctolagus cuniculus
Method in brief: (§2)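 Uninfected cells were incubated with compound for the same duration as the matching antiviral assay. The minimum cytotoxic concentration is the lowest one causing a microscopically detectable change in normal cell morphology.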

[4] = tested on: Vesicular stomatitis virus; assay: Inhibition of Vesicular stomatitis virus induced cytopathicity in CV-1 cells.; method in brief: as §1
Vero = assay: Cytotoxic concentration against Vero cells.; details: Chlorocebus sabaeus; method in brief: as §2
Poliovirus 1 = assay: Inhibition of polio virus 1 induced cytopathicity in HeLa cells.; details: Enterovirus C
[5] = tested on: Mammalian orthoreovirus 1; assay: Inhibition of Reo virus-1 induced cytopathicity in vero cells.
[6] = tested on: Vesicular stomatitis virus; assay: Inhibition of Vesicular stomatitis virus induced cytopathicity in HeLa cells.; method in brief: as §1
[7] = tested on: Vesicular stomatitis virus; assay: Inhibition of Vesicular stomatitis virus induced cytopathicity in BALB/3T3 cells.; details: in Mus musculus; method in brief: as §1
[8] = tested on: Vesicular stomatitis virus; assay: Inhibition of Vesicular stomatitis virus induced cytopathicity in Vero cells.; method in brief: as §1
Human alphaherpesvirus 1 = assay: Inhibition of HSV-1 induced cytopathicity in PRK cells.
Sindbis virus = assay: Inhibition of Sindbis virus induced cytopathicity in vero cells.
[9] = tested on: Vesicular stomatitis virus; assay: Inhibition of Vesicular stomatitis virus induced cytopathicity in E6SM cells.; method in brief: as §1
[10] = tested on: Vesicular stomatitis virus; assay: Inhibition of Vesicular stomatitis virus induced cytopathicity in RK13 cells.; method in brief: as §1
Human respirovirus 3 = assay: Inhibition of parainfluenza virus-3 induced cytopathicity in vero cells.
HeLa = assay: Cytotoxic concentration against HeLa cells.; details: Homo sapiens; method in brief: as §2
[11] = tested on: Vesicular stomatitis virus; assay: Inhibition of Vesicular stomatitis virus induced cytopathicity in BS-C-1 cells.; method in brief: as §1

Compound	MIC [1] [µg/mL]	MIC [2] [µg/mL]	MIC (HK) [µg/mL]	MIC (Vaccinia virus) [µg/mL]	MIC [3] [µg/mL]	MIC (Measles morbillivirus) [µg/mL]	MIC (Coxsackievirus B4) [µg/mL]	MCC (PRK) [µg/mL]	MIC [4] [µg/mL]	MCC (Vero) [µg/mL]	MIC (Poliovirus 1) [µg/mL]	MIC [5] [µg/mL]	MIC [6] [µg/mL]	MIC [7] [µg/mL]	MIC [8] [µg/mL]	MIC (Human alphaherpesvirus 1) [µg/mL]	MIC (Sindbis virus) [µg/mL]	MIC [9] [µg/mL]	MIC [10] [µg/mL]	MIC (Human respirovirus 3) [µg/mL]	further results
CCOC(=O)C(O)Cn1cnc2c(N)ncnc21 (centres undefined)	1 (≈ 3.98 µM)	7 (≈ 27.9 µM)	200 (≈ 796 µM)	3 (≈ 11.9 µM)	1 (≈ 3.98 µM)	20 (≈ 79.6 µM)	> 400	> 400	> 400	> 400	> 400	40 (≈ 159 µM)	4 (≈ 15.9 µM)	> 400	400 (≈ 1590 µM)	> 400	> 400	7 (≈ 27.9 µM)	2 (≈ 7.96 µM)	20 (≈ 79.6 µM)	MCC (HeLa): > 400 µg/mL; MIC [11]: > 400 µg/mL
COCCOC(=O)C(O)Cn1cnc2c(N)ncnc21 (centres undefined)	7 (≈ 24.9 µM)	7 (≈ 24.9 µM)	> 400	30 (≈ 107 µM)	15 (≈ 53.3 µM)	400 (≈ 1420 µM)	> 400	> 400	> 400	> 400	> 400	70 (≈ 249 µM)	20 (≈ 71.1 µM)	> 400	300 (≈ 1070 µM)	> 400	> 400	7 (≈ 24.9 µM)	70 (≈ 249 µM)	300 (≈ 1070 µM)	MCC (HeLa): > 400 µg/mL; MIC [11]: > 400 µg/mL
Nc1ncnc2c1ncn2CC(O)C(=O)OC1CCCCC1 (centres undefined)	1 (≈ 3.28 µM)	2 (≈ 6.55 µM)	> 200	3 (≈ 9.83 µM)	1 (≈ 3.28 µM)	15 (≈ 49.1 µM)	> 100	100	> 200	100	> 100	7 (≈ 22.9 µM)	30 (≈ 98.3 µM)	70 (≈ 229 µM)	> 100	100 (≈ 328 µM)	> 100	7 (≈ 22.9 µM)	70 (≈ 229 µM)	> 40	MCC (HeLa): 100 µg/mL; MIC [11]: 40 µg/mL (≈ 131 µM)
CCC(C)OC(=O)C(O)Cn1cnc2c(N)ncnc21 (centres undefined)	1 (≈ 3.58 µM)	7 (≈ 25.1 µM)	> 400	3 (≈ 10.7 µM)	1 (≈ 3.58 µM)	40 (≈ 143 µM)	> 400	> 400	> 400	> 400	> 400	70 (≈ 251 µM)	30 (≈ 107 µM)	> 400	150 (≈ 537 µM)	> 400	300 (≈ 1070 µM)	1 (≈ 3.58 µM)	15 (≈ 53.7 µM)	200 (≈ 716 µM)	MCC (HeLa): > 400 µg/mL; MIC [11]: > 400 µg/mL
CC(C)(C)OC(=O)C(O)Cn1cnc2c(N)ncnc21 (centres undefined)	150 (≈ 537 µM)	40 (≈ 143 µM)	> 400	150 (≈ 537 µM)	15 (≈ 53.7 µM)	150 (≈ 537 µM)	> 400	> 400	> 400	> 400	> 400	150 (≈ 537 µM)	150 (≈ 537 µM)	> 400	> 400	> 400	> 400	150 (≈ 537 µM)	30 (≈ 107 µM)	150 (≈ 537 µM)	MCC (HeLa): > 400 µg/mL; MIC [11]: > 400 µg/mL
Nc1ncnc2c1ncn2CC(O)C(=O)OCc1ccco1 (centres undefined)	15 (≈ 49.5 µM)	4 (≈ 13.2 µM)	> 40	10 (≈ 33 µM)	7 (≈ 23.1 µM)	> 40	> 40	40	> 40	40	> 40	30 (≈ 98.9 µM)	7 (≈ 23.1 µM)	> 40	> 40	> 40	> 40	40 (≈ 132 µM)	> 40	15 (≈ 49.5 µM)	MCC (HeLa): 40 µg/mL; MIC [11]: > 40 µg/mL
CC(C)OC(=O)C(O)Cn1cnc2c(N)ncnc21 (centres undefined)	3 (≈ 11.3 µM)	7 (≈ 26.4 µM)	300 (≈ 1130 µM)	3 (≈ 11.3 µM)	1 (≈ 3.77 µM)	150 (≈ 565 µM)	> 400	> 400	> 400	> 400	> 400	40 (≈ 151 µM)	30 (≈ 113 µM)	> 400	200 (≈ 754 µM)	> 400	> 400	3 (≈ 11.3 µM)	1 (≈ 3.77 µM)	70 (≈ 264 µM)	MCC (HeLa): > 400 µg/mL; MIC [11]: > 400 µg/mL
